# Rows were chosen to be rich in hits. Some 1.8% of all compounds tested hit in one or more screens of this group.
# CHRM4 PAM – potentiates acetylcholine response at human M4 receptor; P08173; CHO-K1 hM4/Gqi5, Fluo-8 calcium fluorescence, ACh EC20; 0% = ACh EC20, 100% = maximal ACh; activation, % at 3 µM; actives 0.4% (n = 360,000); AID 624126;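 active = activation above its plate's cutoff, the mean activation of sample wells plus 3 SD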
# Target sequence (P08173 whole entry, looked up): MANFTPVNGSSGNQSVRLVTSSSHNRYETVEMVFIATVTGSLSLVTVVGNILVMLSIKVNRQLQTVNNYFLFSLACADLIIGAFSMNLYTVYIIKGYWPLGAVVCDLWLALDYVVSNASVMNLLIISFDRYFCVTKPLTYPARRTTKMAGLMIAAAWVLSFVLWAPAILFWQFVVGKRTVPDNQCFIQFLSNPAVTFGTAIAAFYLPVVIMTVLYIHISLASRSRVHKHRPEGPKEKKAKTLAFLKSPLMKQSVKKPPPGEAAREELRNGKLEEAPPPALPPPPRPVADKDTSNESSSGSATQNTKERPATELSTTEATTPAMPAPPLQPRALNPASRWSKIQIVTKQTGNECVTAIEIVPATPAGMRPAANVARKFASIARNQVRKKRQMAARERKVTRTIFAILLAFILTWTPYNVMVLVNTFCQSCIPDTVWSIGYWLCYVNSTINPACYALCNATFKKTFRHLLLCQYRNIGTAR
# M4 antag – blocks acetylcholine activation of human M4 receptor. actives 0.73% (n = 360,000). CHO-hM4 cells, ACh EC80, Fluo-8 calcium fluorescence. P08173. inhibition, % at 3 µM;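 active = inhibition above its plate's cutoff, the mean inhibition of sample wells plus 3 SD, cut at about 27% in these data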;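 note: 0% = acetylcholine EC80 with DMSO and 100% = DMSO without agonist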
# M4 ag – CHRM4 agonism in calcium assay | AID 624127 | CHO-K1 hM4/Gqi5, Fluo-8 calcium fluorescence; vehicle 0%, full acetylcholine response 100% | P08173 | actives 0.14% (n = 360,000) | activation, % at 3 µM;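 active = activation above the run mean over all test wells plus 3 SD, cut at about 32% in these data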;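 note: peak over basal fluorescence ratio per well then scaled between controls; 0% = DMSO wells and 100% = acetylcholine at EC100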
# CHRM5 agonist – agonists of human muscarinic M5 receptor (CHRM5); P08912; CHO-K1 hM5 cells, Fluo-8 calcium fluorescence; 0% DMSO wells, 100% maximal acetylcholine response; activation, % at 3 µM; actives 0.19% (n = 360,000); AID 624037;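 active = activation above the run's mean over test compounds plus 3 SD, cut at about 23% in these data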;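 note: signal is peak over basal fluorescence ratio across the kinetic read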
# CHRM5 antagonist – CHRM5 antagonism in calcium assay; inhibition, % at 3 µM; actives 0.59% (n = 360,000); CHO-hM5 cells, Fluo-8 calcium fluorescence, ACh EC80; AID 624040; P08912;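 active = inhibition above a per-plate cutoff, the mean of that plate's test compounds plus 3 SD, cut at about 27% in these data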;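 note: 0% = acetylcholine EC80 with DMSO and 100% = DMSO without agonist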
# CHRM5 PAM – positive allosteric modulators of human muscarinic M5 receptor. AID 624038. CHO-K1 hM5, Fluo-8 calcium, ACh EC20 PAM; 0% = ACh EC20, 100% = ACh EC100. activation, % at 3 µM. actives 0.3% (n = 360,000). P08912;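 active = activation above the run cutoff, the mean activation of all test compounds plus 3 SD, cut at about 18% in these data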
#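 System: CHO-K1 cell line with stable human muscarinic M5 receptor expression | Also added: EC20 acetylcholine as agonist stimulus | Compound: One concentration, 3 µM final (nominal) | Timing: Fluo-8 loading 80 min at 37 °C plus 30 min room temperature | Measured by: Fluo-8 calcium dye fluorescence, kinetic read | Read-out basis: % activation, ACh-normalized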
# Numbers without * were called inactive; nt = no result given; ! = a repeat was not active.
SMILES,CHRM4 PAM,M4 antag,M4 ag,CHRM5 agonist,CHRM5 antagonist,CHRM5 PAM
COC(=O)c1cccc(CC2(C)C(=O)Nc3ccc(OC(F)(F)F)cc32)c1 (stereo not given),0,-10,1,0,1,-3
Cc1cc(NC(=O)c2cccnc2)ccc1NC(=O)c1cc2ccccc2o1,-9,-15,33*,6,-1,-15
CCN(CC)CC(C)(C)C(=O)/C=C/c1ccc(/C=C/C(=O)C(C)(C)CN(CC)CC)cc1,-6,42*,3,-1,12,6
Oc1[nH]c2ccccc2c1N=Nc1ccccn1,7,-8,1,3,11,1
CC(=O)NCC(=O)OC(C)C(=O)Nc1ccc(C(C)=O)cc1 (stereo not given),2,-1,1,0,-5,25*
Cc1cccc(N2CC(C(=O)Nc3ccc(N4CCOCC4)cc3)CC2=O)c1C (stereo not given),8,-11,1,-1,1,8
O=C(COC(=O)c1nc(Cl)ccc1Cl)Nc1ccc(Cl)cc1,22*,-9,4,-8,3,-3
Cc1cc(/C=N/NC(=O)C(=O)NCc2ccccn2)c(C)n1-c1cccc(Br)c1,-7,-9,4,-2,-6,3
C[n+]1ccccc1/C=C/c1cc(Br)ccc1O,-13,12,1,-2,34*,-16
CC1CCCN(Cc2ccc(OCc3ccccc3)cc2)C1 (stereo not given),-17,37*,4,-6,3,-4
O=C(CN1C(=O)CCC1=O)Nc1cccc(NC(=O)CN2C(=O)CCC2=O)c1,11,-10,1,0,-2,19*
CC(C)(C)c1ccc(C(O)CCCN2CCC(C(O)(c3ccccc3)c3ccccc3)CC2)cc1 (stereo not given),-12,14,20,5,10,-7
COc1c(Br)cc(/C=N/n2c(-c3ccccc3)n[nH]c2=S)c(O)c1Br,4,-3,1,1,-1,-4
COc1ccc(/C=N/N=C2/NC(=O)C(CC(=O)O)S2)cc1OS(=O)(=O)c1ccccc1 (stereo not given),-1,-2,-1,2,7,-4
NC(=O)c1ccsc1NC(=O)COC(=O)/C=C/c1ccc([N+](=O)[O-])cc1,-22,4,18,2,18,-18
CCn1c(=O)c2sccc2n(Cc2cccc(C)c2)c1=O,1,9,-1,1,-4,-3
c1ccc(C(CN2CCOCC2)c2ccccc2)cc1,-6,7,-2,-8,99*,-4
CN1CCN(NC(=O)c2cc(Br)ccc2Cl)CC1,-2,1,1,-6,27*,-13
O=C(c1ccccc1)c1sc(N2CCCCCC2)nc1-c1ccccc1,-9,4,0,-8,5,-9
COc1ccccc1CNc1nc(NCc2ccccc2SC)c2sccc2n1,-9,32*,13,2,30*,-14
COc1ccccc1NC(=O)c1cnc(SCC(=O)NCCc2ccccc2)n(C)c1=O,1,1,-1,5,-3,1
O=C(/C=C/c1ccco1)N1CCC(Cc2ccccc2)CC1,9,0,0,-5,3,1
CC1CCCCN1C(=O)CSc1nc(N)cc(=O)[nH]1 (stereo not given),3,10,1,-2,-5,4
Cc1cccnc1C(NC(=O)C1CCN(Cc2ccc(Oc3ccccc3)cc2)CC1)c1ccccc1 (stereo not given),-13,29*,3,-3,16,-19
COCc1cc(C)c2c(N)c(C#N)sc2n1,34*,9,1,0,3,6
Cc1cc(OCC(=O)Nc2ccc(CN3CCCCC3)cc2)ccc1Cl,-21,18,36*,2,19,-15
CCOc1ccc(S(=O)(=O)N2CCCCC2)cc1NC(=O)C1CCC1,10,6,0,1,-3,-2
c1ccc(-c2noc(C3CCC3)n2)nc1,1,-7,1,5,-10,18*
